Laboratory results as given in ChEMBL document CHEMBL4049448, “Development of a Potent Wound Healing Agent Based on the Liver Fluke Granulin Structural Fold” (J Med Chem, 2017).
Activity calls are given as the source filed them. The rule behind the calls is not given here. Positions of bridges follow the written chain, without caps; N, C: chain ends. Residues, ends and D or L forms follow the SMILES beside them.

How the values were obtained:
Mus musculus = assay: Wound healing activity in BALB/c mouse assessed as biopsy punch-induced wound closure at 56 pmol administered topically daily as 1.5% methyl cellulose gel for 4 days measured on day 4 post last dose relative to control; type: functional
Summary of the method: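 Female BALB/c mice, 11−12 weeks, 19−23 g, groups of 4−5. Under ip xylazine 16 mg/kg and ketamine 80 mg/kg, a 5 mm biopsy punch made a skin-deep scalp wound (~0.2 cm2). Betadine was applied first. Then 56 pmol in 50 μL 1.5% methylcellulose gel was applied daily, days 0−4. Healing at day 4 expressed relative to PBS vehicle.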

[1] = test system: H69 cholangiocyte cell line (Homo sapiens); assay: Induction of human H69 cell growth at 400 nM after 5 to 6 days by real time cell proliferation assay relative to control
NCI-H69 [2] = assay: Induction of human H69 cell growth up to 2 uM after 5 to 6 days by real time cell proliferation assay; type: functional, cell-based
Summary of the method: (§1)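 H69 SV40-transformed human cholangiocytes, seeded 1500 cells/well in complete media and grown overnight, then washed with PBS and held ≥6 h in low-nutrient medium (0.5% FCS, 1/20 growth factors). Single treatment added at 10× stock. Impedance cell index read hourly for 5−6 days and normalized to pre-treatment. Proliferation ratio taken at day 4 versus control (tropomyosin-derived 20-residue peptide for peptides; thioredoxin for recombinant protein). Two-Way ANOVA with Dunnett's correction.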

NCI-H69 [3] = assay: Induction of human H69 cell growth at 32 nM after 5 to 6 days by real time cell proliferation assay relative to control; type: functional; summary of the method: as §1
NCI-H69 [4] = assay: Cytotoxicity against human H69 cells up to 2 uM after 5 to 6 days by real time cell proliferation assay; type: cell-based
NCI-H69 [5] = assay: Induction of human H69 cell growth at 2 uM after 5 to 6 days by real time cell proliferation assay relative to control; type: functional; summary of the method: as §1
NCI-H69 [6] = assay: Induction of human H69 cell growth at 400 nM after 5 to 6 days by real time cell proliferation assay relative to control; type: functional; summary of the method: as §1

| Structure (SMILES) | Activity (Mus musculus) | Activity [1] | Activity (NCI-H69 [2]) | Activity (NCI-H69 [3]) | Activity (NCI-H69 [4]) | Activity (NCI-H69 [5]) | Activity (NCI-H69 [6]) |
| --- | --- | --- | --- | --- | --- | --- | --- |
| CSCC[C@H](NC(=O)[C@@H]1CCCN1C(=O)[C@H](C)NC(=O)[C@@H]1CSSC[C@@H]2NC(=O)[C@H]([C@@H](C)O)NC(=O)[C@H](Cc3ccc(O)cc3)NC(=O)[C@H](C(C)C)NC(=O)[C@@H]3CCCN3C(=O)[C@H](CC(=O)O)NC(=O)[C@@H]3CCCN3C(=O)[C@@H](NC(=O)[C@H](CO)NC(=O)[C@@H]3CCCN3C(=O)[C@H](CO)NC(=O)[C@@H](N)CCCNC(=N)N)CSSC[C@H](NC(=O)[C@H]([C@@H](C)O)NC(=O)[C@H](CCC(N)=O)NC(=O)CNC(=O)[C@@H]3CCCN3C(=O)[C@H](CCCNC(=N)N)NC2=O)C(=O)N[C@@H](C)C(=O)N[C@@H](CCCNC(=N)N)C(=O)NCC(=O)N[C@@H](CC(C)C)C(=O)N[C@@H](Cc2cnc[nH]2)C(=O)NCC(=O)N[C@@H](Cc2ccc(O)cc2)C(=O)NCC(=O)N1)C(=O)N[C@@H](CC(=O)O)C(=O)O (H-RSPSCPDPVYTCRPGQTCARGLHGYGCAPMD-OH; disulfide 5-18, 12-27) | 26 - 41% | inactive | – | – | – | – | – |
| CC[C@H](C)[C@H](NC(=O)[C@@H](N)C(C)C)C(=O)N[C@@H](Cc1cnc[nH]1)C(=O)N[C@H]1CSSC[C@@H]2NC(=O)[C@H]([C@@H](C)O)NC(=O)[C@H]([C@@H](C)O)NC(=O)CNC(=O)[C@H](CC(=O)O)NC(=O)[C@@H]3CCCN3C(=O)[C@H](CSSC[C@@H](C(=O)N[C@@H](C)C(=O)N3CCC[C@H]3C(=O)N[C@@H](Cc3ccccc3)C(=O)N[C@@H](CO)C(=O)O)NC(=O)[C@H](Cc3ccc(O)cc3)NC(=O)[C@H](Cc3c[nH]c4ccccc34)NC(=O)[C@H](C(C)C)NC(=O)CNC(=O)[C@H](Cc3ccc(O)cc3)NC(=O)[C@@H]3CCCN3C(=O)[C@H](CO)NC(=O)[C@H](CC(C)C)NC(=O)[C@H](C)NC2=O)NC(=O)[C@H]([C@@H](C)CC)NC(=O)[C@H]([C@@H](C)O)NC(=O)[C@H](C)NC(=O)[C@H](C)NC(=O)[C@H](CC(=O)O)NC1=O (H-VIHCDAATICPDGTTCALSPYGVWYCAPFS-OH; disulfide 4-16, 10-26) | – | – | inactive | 9% | – | – | – |
| CC(C)C[C@@H]1NC(=O)CNC(=O)[C@H](CCCNC(=N)N)NC(=O)[C@H](C)NC(=O)[C@@H]2CSSC[C@H](N)C(=O)N3CCC[C@H]3C(=O)N[C@@H](CC(=O)O)C(=O)N3CCC[C@H]3C(=O)N[C@@H](C(C)C)C(=O)N[C@@H](Cc3ccc(O)cc3)C(=O)N[C@@H]([C@@H](C)O)C(=O)N[C@@H](CSSC[C@@H](C(=O)O)NC(=O)CNC(=O)[C@H](Cc3ccc(O)cc3)NC(=O)CNC(=O)[C@H](Cc3cnc[nH]3)NC1=O)C(=O)N[C@@H](CCCNC(=N)N)C(=O)N1CCC[C@H]1C(=O)NCC(=O)N[C@@H](CCC(N)=O)C(=O)N[C@@H]([C@@H](C)O)C(=O)N2 (H-CPDPVYTCRPGQTCARGLHGYGC-OH; disulfide 1-14, 8-23) | 37 - 41% | inactive | – | – | Non-Toxic | 14 - 25% | – |
| CC[C@H](C)[C@H](NC(=O)[C@@H]1CCCN1C(=O)[C@H](CCC(N)=O)NC(=O)[C@H](CC(C)C)NC(=O)[C@@H](NC(=O)[C@H](CC(=O)O)NC(=O)[C@@H](N)CCSC)[C@@H](C)O)C(=O)N[C@@H](CCCNC(=N)N)C(=O)N[C@@H](CO)C(=O)N1CCC[C@H]1C(=O)N[C@@H](CO)C(=O)N[C@H]1CSSC[C@@H]2NC(=O)[C@H]([C@@H](C)O)NC(=O)[C@H](CCC(N)=O)NC(=O)CNC(=O)[C@@H]3CCCN3C(=O)[C@H](CCCNC(=N)N)NC(=O)[C@H](CSSC[C@@H](C(=O)N[C@@H](C)C(=O)O)NC(=O)CNC(=O)[C@H](Cc3ccc(O)cc3)NC(=O)CNC(=O)[C@H](Cc3cnc[nH]3)NC(=O)[C@H](CC(C)C)NC(=O)CNC(=O)[C@H](CCCNC(=N)N)NC(=O)[C@H](C)NC2=O)NC(=O)[C@H]([C@@H](C)O)NC(=O)[C@H](Cc2ccc(O)cc2)NC(=O)[C@H](C(C)C)NC(=O)[C@@H]2CCCN2C(=O)[C@H](CC(=O)O)NC(=O)[C@@H]2CCCN2C1=O (H-MDTLQPIRSPSCPDPVYTCRPGQTCARGLHGYGCA-OH; disulfide 12-25, 19-34) | 37 - 41% | – | – | – | Non-Toxic | 14 - 25% | 9% |
